Active and inactive are the calls of the source. The rule behind the calls is not given here.
Key:
[1] = biological target: Rhodesain (Trypanosoma brucei rhodesiense) (UniProt Q95PM0); assay: Inhibition of recombinant Trypanosoma brucei rhodesain at 100 uM using Z-FR-AMC as substrate preincubated for 10 mins followed by substrate addition measured for 5 mins by fluorimetric analysis relative to control
How it was run: (§1)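 Recombinant enzyme (cruzain expressed in-house; rhodesain donated) at 0.5 nM in 0.1 M sodium acetate pH 5.5 with 1 mM DTT and 0.01% Triton X-100. Compound pre-incubated with enzyme 10 min, then 2.5 µM Z-FR-AMC added. Fluorescence followed 5 min. Activity taken from initial rates against DMSO control, E64 as positive control. Screen at 100 µM. IC50 from ≥8 concentrations by nonlinear regression. Two independent experiments in triplicate.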

[2] = biological target: Cruzipain (Trypanosoma cruzi) (UniProt P25779); assay: Inhibition of recombinant Trypanosoma cruzi cruzain at 100 uM using Z-FR-AMC as substrate preincubated for 10 mins followed by substrate addition measured for 5 mins by fluorimetric analysis relative to control; how it was run: as §1
Trypanosoma cruzi = assay: Antitrypanosomal activity against Trypanosoma cruzi Dm28c assessed as live parasite count measured after 72 hrs by optical microscopy; assay type: functional; conditions: read-out: LD50 (the source's name)
Vero = assay: Cytotoxicity against African green monkey Vero cells measured after 24 hrs; assay type: functional; conditions: Chlorocebus sabaeus
Rhodesain [3] = biological target: T1, Rhodesain (Trypanosoma brucei rhodesiense, UniProt Q95PM0); assay: Binding affinity to Trypanosoma brucei rhodesain; how it was run: as §1
[4] = biological target: Rhodesain (Trypanosoma brucei rhodesiense) (UniProt Q95PM0); assay: Reversible inhibition of recombinant Trypanosoma brucei rhodesain using Z-FR-AMC as substrate measured for 30 mins by fluorimetric analysis
How it was run: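 Rhodesain at 100-fold final assay concentration incubated 30 min with compound at 10-fold its IC50. The mixture was then diluted 100-fold into buffer with 2.5 µM Z-FR-AMC, giving standard enzyme level and 0.1× IC50. AMC release was monitored continuously for 30 min and compared with vehicle control. E-64 served as irreversible reference.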

[5] = biological target: Rhodesain (Trypanosoma brucei rhodesiense) (UniProt Q95PM0); assay: Inhibition of recombinant Trypanosoma brucei rhodesain at 100 uM using Z-FR-AMC as substrate by fluorimetric analysis; conditions: TDE = time-dependent effect; how it was run: as §1
[6] = biological target: Rhodesain (Trypanosoma brucei rhodesiense) (UniProt Q95PM0); assay: Inhibition of recombinant Trypanosoma brucei rhodesain at 100 uM using Z-FR-AMC as substrate by fluorimetric analysis relative to control; how it was run: as §1
Rhodesain [7] = biological target: T1, Rhodesain; assay: Inhibition of recombinant Trypanosoma brucei rhodesain using Z-FR-AMC as substrate by fluorimetric analysis relative to control
How it was run: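 Rhodesain (recombinant, gift) 0.5 nM in 0.1 M sodium acetate pH 5.5 with 1 mM DTT and 0.01% Triton X-100. Z-FR-AMC substrate 2.5 µM, read by fluorescence over 5 min. Activity from initial rates versus DMSO control, with E64 as positive control. Two independent experiments in triplicate. IC50 from at least 8 concentrations by nonlinear regression.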

Rhodesain [8] = biological target: T1, Rhodesain; assay: Inhibition of recombinant Trypanosoma brucei rhodesain using Z-FR-AMC as substrate preincubated for 10 mins followed by substrate addition measured for 5 mins by fluorimetric analysis relative to control
How it was run: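 Recombinant rhodesain (0.5 nM) in 0.1 M sodium acetate pH 5.5 with 1 mM DTT and 0.01% Triton X-100, pre-incubated with compound for 10 min before adding 2.5 µM Z-FR-AMC. Fluorescence monitored 5 min. Initial rates compared with DMSO control. Screen at 100 µM; IC50 determined for compounds above 70% inhibition, from at least 8 concentrations, two independent experiments in triplicate.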

Cruzipain = Cruzipain (Trypanosoma cruzi, UniProt P25779); assay: Inhibition of recombinant Trypanosoma cruzi cruzain using Z-FR-AMC as substrate preincubated for 10 mins followed by substrate addition measured for 5 mins by fluorimetric analysis relative to control; how it was run: as §1
[9] = biological target: Rhodesain (Trypanosoma brucei rhodesiense) (UniProt Q95PM0); assay: Inhibition of recombinant Trypanosoma brucei rhodesain at 0.1 uM using Z-FR-AMC as substrate by fluorimetric analysis relative to control
[10] = biological target: Rhodesain (Trypanosoma brucei rhodesiense) (UniProt Q95PM0); assay: Inhibition of recombinant Trypanosoma brucei rhodesain at 0.1 uM using Z-FR-AMC as substrate preincubated for 10 mins followed by substrate addition by fluorimetric analysis relative to control

Sequence of Cruzipain (P25779 whole entry): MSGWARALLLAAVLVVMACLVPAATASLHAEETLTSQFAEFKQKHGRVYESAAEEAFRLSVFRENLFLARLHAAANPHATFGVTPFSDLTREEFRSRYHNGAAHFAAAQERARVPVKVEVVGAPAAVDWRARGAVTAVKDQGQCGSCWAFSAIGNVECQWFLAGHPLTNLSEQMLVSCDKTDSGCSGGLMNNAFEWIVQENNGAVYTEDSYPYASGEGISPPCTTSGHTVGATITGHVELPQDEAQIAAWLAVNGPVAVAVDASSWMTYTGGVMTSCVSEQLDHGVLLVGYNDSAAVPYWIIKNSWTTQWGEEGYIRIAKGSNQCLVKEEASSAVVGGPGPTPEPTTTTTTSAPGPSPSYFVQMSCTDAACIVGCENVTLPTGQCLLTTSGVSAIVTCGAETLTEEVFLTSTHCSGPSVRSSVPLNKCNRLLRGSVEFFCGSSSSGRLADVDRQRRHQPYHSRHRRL
Sequence of Cruzipain (Trypanosoma cruzi) (P25779 123-467 limits assumed): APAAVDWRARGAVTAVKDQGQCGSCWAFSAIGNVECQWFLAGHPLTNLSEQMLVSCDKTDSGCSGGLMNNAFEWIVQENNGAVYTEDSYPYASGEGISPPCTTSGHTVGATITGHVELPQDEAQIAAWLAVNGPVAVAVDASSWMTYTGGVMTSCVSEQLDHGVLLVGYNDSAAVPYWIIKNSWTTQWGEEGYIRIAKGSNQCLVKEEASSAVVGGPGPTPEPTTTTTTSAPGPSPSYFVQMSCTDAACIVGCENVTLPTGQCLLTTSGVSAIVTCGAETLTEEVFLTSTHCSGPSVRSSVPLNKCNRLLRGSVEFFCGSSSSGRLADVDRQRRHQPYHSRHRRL
Sequence of Rhodesain (Trypanosoma brucei rhodesiense) (Q95PM0 1-450): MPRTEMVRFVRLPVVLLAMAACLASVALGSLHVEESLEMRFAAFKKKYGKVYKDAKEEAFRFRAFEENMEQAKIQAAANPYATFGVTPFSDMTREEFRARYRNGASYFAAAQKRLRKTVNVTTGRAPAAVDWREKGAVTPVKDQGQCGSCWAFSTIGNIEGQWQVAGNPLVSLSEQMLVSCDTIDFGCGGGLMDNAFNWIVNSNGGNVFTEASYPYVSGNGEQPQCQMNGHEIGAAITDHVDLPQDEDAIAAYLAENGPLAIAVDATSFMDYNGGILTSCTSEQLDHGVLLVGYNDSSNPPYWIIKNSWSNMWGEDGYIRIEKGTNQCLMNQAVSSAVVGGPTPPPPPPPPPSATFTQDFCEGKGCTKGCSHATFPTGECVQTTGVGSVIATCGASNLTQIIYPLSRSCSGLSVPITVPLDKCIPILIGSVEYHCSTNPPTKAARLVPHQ
T1 sequence (Q95PM0 whole entry): as the sequence (Q95PM0 1-450) above

O=C1C=C(O)c2ccccc2/C1=N/NC(=O)c1ccncc1
inhibition [1]: 52% | inhibition [2]: 66%

O=C1C=C(Br)C(=O)c2ccccc21
inhibition [1]: 50% | inhibition [2]: 51%

CC1(C)CCC2=C(O1)C1(CO1)c1ccccc1C2=O (stereo not given)
LC50 (Trypanosoma cruzi): < 3.1 µM | CC50 (Vero): > 50 µM

Cc1cc(NS(=O)(=O)c2ccc(NC3=CC(=O)c4ccccc4C3=O)cc2)no1
inhibition [1]: 1% | inhibition [2]: 6%

CC(C)C[C@H](NC(=O)[C@H](Cc1ccccc1)NC1=C(C#N)C(=O)c2ccccc2C1=O)C(=O)O
Ki (Rhodesain [3]): 0.0005 µM

COC1=CC(=O)c2ccccc2C1=O
inhibition [1]: 27% | inhibition [2]: 32%

O=C1C=C(Nc2ccc(S(=O)(=O)Nc3ccccn3)cc2)C(=O)c2ccccc21
inhibition [4]: Active | inhibition [5]: Tde | inhibition [6]: 48% | IC50 (Rhodesain [7]): 30 µM | inhibition [1]: 93% | IC50 (Rhodesain [8]): 1.8 µM | inhibition [2]: 95% | IC50 (Cruzipain): 6.3 µM

O=C1C=C(O)C(=O)c2ccccc21 [LAWSONE]
inhibition [4]: Active | inhibition [5]: Tde | inhibition [6]: 27% | IC50 (Rhodesain [7]): > 100 µM | inhibition [1]: 77% | IC50 (Rhodesain [8]): 33 µM | inhibition [2]: 58%

CC(C)=CCC1=C(O)c2ccccc2/C(=N/NC(N)=S)C1=O
inhibition [4]: Active | inhibition [6]: 79% | IC50 (Rhodesain [7]): 66 µM | inhibition [1]: 82% | IC50 (Rhodesain [8]): 28 µM | inhibition [2]: 83% | IC50 (Cruzipain): 34 µM

O=C1C(Cl)=C(Cl)C(=O)c2ccccc21
inhibition [1]: 56% | inhibition [2]: 49%

CC(C)=CCC1=C(O)C(=O)c2ccccc2C1=O [LAPACHOL]
inhibition [4]: Active | inhibition [5]: Tde | inhibition [6]: 18% | IC50 (Rhodesain [7]): > 100 µM | inhibition [1]: 70% | IC50 (Rhodesain [8]): 58 µM | inhibition [2]: 35%

CC(C)C[C@H](NC(=O)[C@H]1O[C@@H]1C(=O)O)C(=O)NCCCCN=C(N)N [E-64]
inhibition [4]: Active | inhibition [9]: 7% | inhibition [10]: 95% | IC50 (Rhodesain [8]): 0.0031 µM | IC50 (Cruzipain): 0.02 µM

O=C(NNC1=CC(=O)c2ccccc2C1=O)c1ccncc1
inhibition [1]: 37% | inhibition [2]: 37%

CC(C)=CCC1=C(O)c2ccccc2/C(=N/NC(=O)c2ccncc2)C1=O
inhibition [4]: Active | inhibition [6]: 73% | IC50 (Rhodesain [7]): 29 µM | inhibition [1]: 87% | IC50 (Rhodesain [8]): 20 µM | inhibition [2]: 76% | IC50 (Cruzipain): 33 µM

CC(NC1=CC(=O)c2ccccc2C1=O)c1ccccc1 (stereo not given)
inhibition [1]: 23% | inhibition [2]: 26%

O=C1C=C(Nc2ccccc2)C(=O)c2ccccc21
inhibition [1]: 61% | inhibition [2]: 48%

Reference: ChEMBL document CHEMBL4811271, “Computer-aided design of 1,4-naphthoquinone-based inhibitors targeting cruzain and rhodesain cysteine proteases” (Bioorg Med Chem, 2021)
